Results taken from article PMC3902791 (Molecular imaging and biology : MIB : the official …, 2012).
“And” between values parts separate entries of the source, which are not always exact repeats. Identical values can stand only once. Like-named read-outs stand apart in the source and are kept apart here.

Set-up: species or system human
In short: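 Organ time–activity curves came from whole-body scan VOI data. These were fitted mono-exponentially in five animals; in the sixth, with two scans, a linear fit to the log values was used. Time-integrated activity coefficients were scaled by the ratio of body-mass-normalised human to CT-derived macaque organ masses. Intestinal values were split in thirds across small intestine, ULI and LLI. Organ doses (mSv/MBq) were computed per animal with the OLINDA/EXM 1.1 adult male model.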

Question: What does the source list for O=C(O)C[18F] [^18F-FACE, ^18F-fluoroacetate]?
Answer: Dose to adult human model, Total body (All, Mean±SD): 0.011±0.002 mSv/MBq; ED effective dose, adult human model (All, Mean±SD): 0.0211 mSv/MBq and 0.021±0.004 mSv/MBq; EDE effective dose equivalent, adult human model (All, Mean±SD): 0.023±0.004 mSv/MBq; Organ dose to adult human model, Adrenals (All, Mean±SD): 0.013±0.002 mSv/MBq; Organ dose to adult human model, Brain (All, Mean±SD): 0.00762 mSv/MBq and 0.008±0.002 mSv/MBq; Organ dose to adult human model, Breasts (All, Mean±SD): 0.00774 mSv/MBq and 0.008±0.001 mSv/MBq; Organ dose to adult human model, Gallbladder wall (All, Mean±SD): 0.0288 mSv/MBq and 0.029±0.010 mSv/MBq; Organ dose to adult human model, Heart wall (All, Mean±SD): 0.025±0.010 mSv/MBq; Organ dose to adult human model, Kidneys (All, Mean±SD): 0.0342 mSv/MBq and 0.034±0.008 mSv/MBq; Organ dose to adult human model, LLI wall (lower large intestine) (All, Mean±SD): 0.075±0.027 mSv/MBq; Organ dose to adult human model, Liver (All, Mean±SD): 0.0307 mSv/MBq and 0.031±0.021 mSv/MBq; Organ dose to adult human model, Lungs (All, Mean±SD): 0.010±0.002 mSv/MBq; Organ dose to adult human model, Muscle (All, Mean±SD): 0.010±0.002 mSv/MBq; Organ dose to adult human model, Osteogenic cells (All, Mean±SD): 0.014±0.003 mSv/MBq; Organ dose to adult human model, Ovaries (All, Mean±SD): 0.016±0.002 mSv/MBq; Organ dose to adult human model, Pancreas (All, Mean±SD): 0.013±0.002 mSv/MBq; Organ dose to adult human model, Red marrow (All, Mean±SD): 0.0102 mSv/MBq and 0.010±0.002 mSv/MBq; Organ dose to adult human model, Skin (All, Mean±SD): 0.007±0.001 mSv/MBq; Organ dose to adult human model, Small intestine (All, Mean±SD): 0.037±0.011 mSv/MBq; Organ dose to adult human model, Spleen (All, Mean±SD): 0.011±0.002 mSv/MBq; Organ dose to adult human model, Stomach wall (All, Mean±SD): 0.012±0.002 mSv/MBq; Organ dose to adult human model, Testes (All, Mean±SD): 0.009±0.001 mSv/MBq; Organ dose to adult human model, Thymus (All, Mean±SD): 0.010±0.002 mSv/MBq; Organ dose to adult human model, Thyroid (All, Mean±SD): 0.00888 mSv/MBq and 0.009±0.002 mSv/MBq; Organ dose to adult human model, ULI wall (upper large intestine) (All, Mean±SD): 0.056±0.019 mSv/MBq; Organ dose to adult human model, Urinary bladder wall (All, Mean±SD): 0.021±0.010 mSv/MBq; Organ dose to adult human model, Uterus (All, Mean±SD): 0.014±0.003 mSv/MBq; Dose to adult human model, Total body (Female, Mean±SD): 0.010±0.002 mSv/MBq; ED effective dose, adult human model (Female, Mean±SD): 0.018±0.001 mSv/MBq; EDE effective dose equivalent, adult human model (Female, Mean±SD): 0.020±0.001 mSv/MBq; Organ dose to adult human model, Adrenals (Female, Mean±SD): 0.012±0.002 mSv/MBq; Organ dose to adult human model, Brain (Female, Mean±SD): 0.007±0.002 mSv/MBq; Organ dose to adult human model, Breasts (Female, Mean±SD): 0.007±0.002 mSv/MBq; Organ dose to adult human model, Gallbladder wall (Female, Mean±SD): 0.031±0.013 mSv/MBq; Organ dose to adult human model, Heart wall (Female, Mean±SD): 0.019±0.006 mSv/MBq; Organ dose to adult human model, Kidneys (Female, Mean±SD): 0.031±0.010 mSv/MBq; Organ dose to adult human model, LLI wall (lower large intestine) (Female, Mean±SD): 0.058±0.005 mSv/MBq; Organ dose to adult human model, Liver (Female, Mean±SD): 0.021 ±0.009 mSv/MBq; Organ dose to adult human model, Lungs (Female, Mean±SD): 0.009±0.002 mSv/MBq; Organ dose to adult human model, Muscle (Female, Mean±SD): 0.009±0.002 mSv/MBq; Organ dose to adult human model, Osteogenic cells (Female, Mean±SD): 0.014±0.004 mSv/MBq; Organ dose to adult human model, Ovaries (Female, Mean±SD): 0.016±0.002 mSv/MBq; Organ dose to adult human model, Pancreas (Female, Mean±SD): 0.012±0.002 mSv/MBq; Organ dose to adult human model, Red marrow (Female, Mean±SD): 0.009±0.002 mSv/MBq; Organ dose to adult human model, Skin (Female, Mean±SD): 0.007±0.002 mSv/MBq; Organ dose to adult human model, Small intestine (Female, Mean±SD): 0.030±0.002 mSv/MBq; Organ dose to adult human model, Spleen (Female, Mean±SD): 0.010±0.003 mSv/MBq; Organ dose to adult human model, Stomach wall (Female, Mean±SD): 0.011±0.002 mSv/MBq; Organ dose to adult human model, Thymus (Female, Mean±SD): 0.009±0.002 mSv/MBq; Organ dose to adult human model, Thyroid (Female, Mean±SD): 0.009±0.003 mSv/MBq; Organ dose to adult human model, ULI wall (upper large intestine) (Female, Mean±SD): 0.044±0.003 mSv/MBq; Organ dose to adult human model, Urinary bladder wall (Female, Mean±SD): 0.017±0.004 mSv/MBq; Organ dose to adult human model, Uterus (Female, Mean±SD): 0.014±0.003 mSv/MBq; Dose to adult human model, Total body (Male, Mean±SD): 0.012±0.001 mSv/MBq; ED effective dose, adult human model (Male, Mean±SD): 0.025±0.003 mSv/MBq; EDE effective dose equivalent, adult human model (Male, Mean±SD): 0.027±0.003 mSv/MBq; Organ dose to adult human model, Adrenals (Male, Mean±SD): 0.014±0.002 mSv/MBq; Organ dose to adult human model, Brain (Male, Mean±SD): 0.008±0.001 mSv/MBq; Organ dose to adult human model, Breasts (Male, Mean±SD): 0.008±0.001 mSv/MBq; Organ dose to adult human model, Gallbladder wall (Male, Mean±SD): 0.027±0.008 mSv/MBq; Organ dose to adult human model, Heart wall (Male, Mean±SD): 0.031±0.010 mSv/MBq; Organ dose to adult human model, Kidneys (Male, Mean±SD): 0.037±0.008 mSv/MBq; Organ dose to adult human model, LLI wall (lower large intestine) (Male, Mean±SD): 0.091±0.031 mSv/MBq; Organ dose to adult human model, Liver (Male, Mean±SD): 0.040±0.026 mSv/MBq; Organ dose to adult human model, Lungs (Male, Mean±SD): 0.010±0.001 mSv/MBq; Organ dose to adult human model, Muscle (Male, Mean±SD): 0.010±0.001 mSv/MBq; Organ dose to adult human model, Osteogenic cells (Male, Mean±SD): 0.015±0.001 mSv/MBq; Organ dose to adult human model, Pancreas (Male, Mean±SD): 0.015±0.001 mSv/MBq; Organ dose to adult human model, Red marrow (Male, Mean±SD): 0.011±0.001 mSv/MBq; Organ dose to adult human model, Skin (Male, Mean±SD): 0.008±0.001 mSv/MBq; Organ dose to adult human model, Small intestine (Male, Mean±SD): 0.044±0.012 mSv/MBq; Organ dose to adult human model, Spleen (Male, Mean±SD): 0.012±0.001 mSv/MBq; Organ dose to adult human model, Stomach wall (Male, Mean±SD): 0.013±0.001 mSv/MBq; Organ dose to adult human model, Testes (Male, Mean±SD): 0.009±0.001 mSv/MBq; Organ dose to adult human model, Thymus (Male, Mean±SD): 0.010±0.001 mSv/MBq; Organ dose to adult human model, Thyroid (Male, Mean±SD): 0.009±0.001 mSv/MBq; Organ dose to adult human model, ULI wall (upper large intestine) (Male, Mean±SD): 0.068±0.021 mSv/MBq; Organ dose to adult human model, Urinary bladder wall (Male, Mean±SD): 0.025±0.015 mSv/MBq; estimated effective dose for an adult human (administration of 185–370 MBq): 3.90–7.81 mSv; radiation absorbed dose, intestines (adult male model): 0.0366–0.0745 mSv/MBq; Dose to adult human model, Total body (from animal 1, male): 0.012 mSv/MBq; ED effective dose, adult human model (from animal 1, male): 0.022 mSv/MBq; EDE effective dose equivalent, adult human model (from animal 1, male): 0.024 mSv/MBq; Organ dose to adult human model, Adrenals (from animal 1, male): 0.016 mSv/MBq; Organ dose to adult human model, Brain (from animal 1, male): 0.007 mSv/MBq; Organ dose to adult human model, Breasts (from animal 1, male): 0.008 mSv/MBq; Organ dose to adult human model, Gallbladder wall (from animal 1, male): 0.031 mSv/MBq; Organ dose to adult human model, Heart wall (from animal 1, male): 0.035 mSv/MBq; Organ dose to adult human model, Kidneys (from animal 1, male): 0.046 mSv/MBq; Organ dose to adult human model, LLI wall (lower large intestine) (from animal 1, male): 0.058 mSv/MBq; Organ dose to adult human model, Liver (from animal 1, male): 0.067 mSv/MBq; Organ dose to adult human model, Lungs (from animal 1, male): 0.011 mSv/MBq; Organ dose to adult human model, Muscle (from animal 1, male): 0.010 mSv/MBq; Organ dose to adult human model, Osteogenic cells (from animal 1, male): 0.014 mSv/MBq; Organ dose to adult human model, Pancreas (from animal 1, male): 0.016 mSv/MBq; Organ dose to adult human model, Red marrow (from animal 1, male): 0.011 mSv/MBq; Organ dose to adult human model, Skin (from animal 1, male): 0.007 mSv/MBq; Organ dose to adult human model, Small intestine (from animal 1, male): 0.031 mSv/MBq; Organ dose to adult human model, Spleen (from animal 1, male): 0.012 mSv/MBq; Organ dose to adult human model, Stomach wall (from animal 1, male): 0.013 mSv/MBq; Organ dose to adult human model, Testes (from animal 1, male): 0.009 mSv/MBq; Organ dose to adult human model, Thymus (from animal 1, male): 0.010 mSv/MBq; Organ dose to adult human model, Thyroid (from animal 1, male): 0.009 mSv/MBq; Organ dose to adult human model, ULI wall (upper large intestine) (from animal 1, male): 0.045 mSv/MBq; Organ dose to adult human model, Urinary bladder wall (from animal 1, male): 0.042 mSv/MBq; Dose to adult human model, Total body (from animal 2, male): 0.012 mSv/MBq; ED effective dose, adult human model (from animal 2, male): 0.025 mSv/MBq; EDE effective dose equivalent, adult human model (from animal 2, male): 0.027 mSv/MBq; Organ dose to adult human model, Adrenals (from animal 2, male): 0.014 mSv/MBq; Organ dose to adult human model, Brain (from animal 2, male): 0.007 mSv/MBq; Organ dose to adult human model, Breasts (from animal 2, male): 0.008 mSv/MBq; Organ dose to adult human model, Gallbladder wall (from animal 2, male): 0.033 mSv/MBq; Organ dose to adult human model, Heart wall (from animal 2, male): 0.038 mSv/MBq; Organ dose to adult human model, Kidneys (from animal 2, male): 0.032 mSv/MBq; Organ dose to adult human model, LLI wall (lower large intestine) (from animal 2, male): 0.096 mSv/MBq; Organ dose to adult human model, Liver (from animal 2, male): 0.041 mSv/MBq
